Source: ChEMBL document CHEMBL1137229, “Structural characterization and pharmacology of a potent (Cys101-Cys119, Cys110-Cys117) bicyclic agouti-related protein (AGRP) melanocortin receptor antagonist” (J Med Chem, 2004)
Bridge positions count the residues as written; N and C are the ends. Peptide text beside a SMILES is read from it.

Key:
[1] = target: Melanocyte-stimulating hormone receptor (Mus musculus, UniProt Q01727); test: Agonistic activity against mouse Melanocortin 1 Receptor; assay type: functional
In short: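 HEK-293 cells stably expressing the receptor (G418 selection), transiently transfected with a CRE/β-galactosidase reporter. Lysates read with ONPG at OD405 and normalized to protein content and forskolin (10^-4 M) response. EC50 from nonlinear least-squares fit, at least three independent experiments.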

Melanocortin receptor 4 [2] = target: T1, Melanocortin receptor 4 (Mus musculus, UniProt P56450); test: Displacement of [125I]-hAGRP(87-132) from mouse Melanocortin 4 Receptor
In short: (§1)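 Whole HEK-293 cells stably expressing mouse receptor, plated a day before at 0.1–0.3 × 10^6 cells/well. Chloramine-T-iodinated [125I]hAGRP(87–132) at 100000 cpm/well displaced by ligand. Nonspecific binding defined with 10^-6 M hAGRP(87–132). IC50 from nonlinear least-squares fit, or percent specific binding displaced at 10 μM. Duplicate points, at least two independent experiments, SD reported.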

Melanocortin receptor 4 [3] = target: T1, Melanocortin receptor 4; test: Antagonistic activity against mouse Melanocortin 4 Receptor; assay type: functional; conditions: read-out: pA2 (converted)
In short: (§2)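 Same HEK-293 CRE/β-galactosidase cAMP reporter system as the agonist assay, with a 6 h stimulation in IBMX-containing medium and normalization to protein and forskolin. Antagonism measured as the dose-dependent shift of the MTII agonist response, ligand up to 10 μM. pA2 derived by Schild analysis. Mean ± SEM of at least three independent experiments.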

Melanocortin receptor 3 [4] = target: T2, Melanocortin receptor 3 (Mus musculus, UniProt P33033); test: Displacement of [125I]-hAGRP(87-132) from mouse Melanocortin 3 Receptor; in short: as §1
Melanocortin receptor 3 [5] = target: T2, Melanocortin receptor 3; test: Antagonistic activity against mouse Melanocortin 3 Receptor; assay type: functional; conditions: read-out: pA2 (converted); in short: as §2

T1 sequence (P56450 whole entry): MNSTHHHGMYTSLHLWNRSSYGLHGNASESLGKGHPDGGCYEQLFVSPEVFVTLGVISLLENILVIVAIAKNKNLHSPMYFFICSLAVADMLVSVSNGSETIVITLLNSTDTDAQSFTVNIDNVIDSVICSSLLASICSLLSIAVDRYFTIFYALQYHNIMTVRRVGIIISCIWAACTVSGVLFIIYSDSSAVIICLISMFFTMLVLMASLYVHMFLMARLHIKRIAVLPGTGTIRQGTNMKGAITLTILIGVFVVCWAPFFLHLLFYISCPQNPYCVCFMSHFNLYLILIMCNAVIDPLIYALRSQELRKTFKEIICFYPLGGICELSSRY
T2 sequence (P33033 whole entry): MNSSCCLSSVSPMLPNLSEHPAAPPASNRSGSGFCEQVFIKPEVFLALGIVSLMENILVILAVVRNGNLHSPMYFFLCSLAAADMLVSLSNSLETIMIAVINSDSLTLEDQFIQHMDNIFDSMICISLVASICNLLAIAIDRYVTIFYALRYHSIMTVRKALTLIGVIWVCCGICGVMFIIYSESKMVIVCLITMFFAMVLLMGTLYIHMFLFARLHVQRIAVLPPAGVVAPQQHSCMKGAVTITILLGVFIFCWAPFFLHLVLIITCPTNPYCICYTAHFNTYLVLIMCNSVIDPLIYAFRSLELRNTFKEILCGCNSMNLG
Melanocyte-stimulating hormone receptor, sequence (Q01727 whole entry): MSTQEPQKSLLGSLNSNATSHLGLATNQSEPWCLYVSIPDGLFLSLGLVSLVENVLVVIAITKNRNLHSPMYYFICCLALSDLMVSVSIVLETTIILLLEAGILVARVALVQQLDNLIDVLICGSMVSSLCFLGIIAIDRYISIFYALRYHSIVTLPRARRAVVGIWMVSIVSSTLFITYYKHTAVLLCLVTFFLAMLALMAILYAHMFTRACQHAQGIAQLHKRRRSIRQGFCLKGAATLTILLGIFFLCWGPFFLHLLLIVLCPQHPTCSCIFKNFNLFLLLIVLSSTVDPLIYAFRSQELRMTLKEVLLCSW

EC50 [1] | IC50 (Melanocortin receptor 4 [2]) | Kb (Melanocortin receptor 4 [3]) | IC50 (Melanocortin receptor 3 [4]) | Kb (Melanocortin receptor 3 [5]) | SMILES
1.46 µM | 10 nM | 31.6 nM | – | – | CC[C@@H]1NC(=O)[C@H]([C@@H](C)O)NC(=O)[C@H](C)NC(=O)[C@H](CC)NC(=O)[C@@H]2CCCN2C(=O)[C@H](CC(=O)O)NC(=O)[C@H](CC)NC(=O)[C@@H](N)CSSC[C@@H](C(=O)N[C@@H](CCCN=C(N)N)C(=O)N[C@@H](CCCCN)C(=O)N[C@@H](CC(C)C)C(=O)O)NC(=O)[C@H](Cc2ccc(O)cc2)NC(=O)[C@@H]2CSSC[C@H](NC(=O)[C@H](Cc3ccc(O)cc3)NC1=O)C(=O)N[C@@H](CCCN=C(N)N)C(=O)N[C@@H](Cc1ccccc1)C(=O)N[C@@H](Cc1ccccc1)C(=O)N[C@@H](CC(N)=O)C(=O)N[C@@H](C)C(=O)N[C@@H](Cc1ccccc1)C(=O)N2
5.12 µM | 275 nM | 158 nM | 11.7 µM | – | C[C@@H]1NC(=O)[C@H](CC(N)=O)NC(=O)[C@H](Cc2ccccc2)NC(=O)[C@H](Cc2ccccc2)NC(=O)[C@H](CCCNC(=N)N)NC(=O)[C@@H](NC(=O)[C@@H](N)Cc2ccc(O)cc2)CSSC[C@@H](C(=O)N[C@@H](Cc2ccc(O)cc2)C(N)=O)NC(=O)[C@H](Cc2ccccc2)NC1=O (H-YCRFFNAFCY-NH2; disulfide 2-9)
– | – | – | 0.14 µM | 158 nM | CC[C@@H]1NC(=O)[C@H](N)CSSC[C@@H](C(=O)N[C@@H](CCCN=C(N)N)C(=O)N[C@@H](CCCCN)C(=O)N[C@@H](CC(C)C)C(=O)O)NC(=O)[C@H](Cc2ccc(O)cc2)NC(=O)[C@H]2CSSC[C@H](NC(=O)[C@@H](Cc3ccc(O)cc3)NC(=O)[C@H](CC)NC(=O)[C@H]([C@@H](C)O)NC(=O)[C@@H](C)NC(=O)[C@H](CC)NC(=O)[C@@H]3CCCN3C(=O)[C@@H](CC(=O)O)NC1=O)C(=O)N[C@H](CCCN=C(N)N)C(=O)N[C@@H](Cc1ccccc1)C(=O)N[C@H](Cc1ccccc1)C(=O)N[C@@H](CC(N)=O)C(=O)N[C@H](C)C(=O)N[C@@H](Cc1ccccc1)C(=O)N2
